These results are taken from the array DNA melting data of Ke et al. (doi:10.1101/2024.01.08.574731).

The nature of series [1]: folding enthalpy; higher = less favourable; fluorescence melt of hairpins on a sequencing array, two-state fit. The note with it: sodium 0.088 M. In short, it runs like this: (§1)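 On a sequenced MiSeq flow cell, library hairpins with annealed Cy3 and quencher oligos were imaged for Cy3 fluorescence in 2.5 °C steps up to 60 °C, in 50 mM Na-HEPES pH 8.0, 25 mM NaCl. Normalisation used pre-quench Cy3 and control constructs. Bootstrapped two-state fits gave melting temperature and folding enthalpy, combined by inverse variance across four replicates and with fitted temperatures raised by 9.35 °C to match UV melts.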

Series [2] can be described thus: melting temperature; fluorescence melt of hairpins on a sequencing array, two-state fit, raised by 9.35 °C to match UV melts. The note with it: sodium 0.088 M. In short, it runs like this: as §1

In the case of GGCCCCGAAAGGGCGCC ((((((....))).))), the folding enthalpy in series [1] was -18.5 kcal/mol. Moreover, the Tm in series [2] was 68.6 °C.

On to GGCCCCGAAAGGGCGGCC ((((((....)))..))), for which the folding enthalpy in series [1] was -16.9 kcal/mol. Also, in series [2], the Tm came to 64.7 °C.

As to GGCCCCGAAAGGGTGGCC ((((((....)))..))), in series [1], the folding enthalpy is -22.7 kcal/mol. Moreover, the Tm in series [2] came to 61.6 °C.

For the sequence GGCCCCGGAAACGAGGCC ((((.((....)).)))), the folding enthalpy in series [1] was -38.4 kcal/mol. Besides, in series [2], the Tm amounted to 57.5 °C.

Take GGCCCGGCGAAAGCCGCC (((..(((....)))))): in series [1], the folding enthalpy is -7.68 kcal/mol. For the same sequence, in series [2], the Tm was found to be 37 °C.

On to GGCCCGGGAAACCGAGCC (((.(((....))).))), for which the folding enthalpy in series [1] was -46 kcal/mol. Further, the Tm in series [2] was determined as 54.2 °C.

As for GGCCCTACGAAAGTAGCC (((..(((....)))))), the folding enthalpy in series [1] is -15.3 kcal/mol. Besides, the Tm in series [2] is 31 °C.

With GGCCCTGCGAAAGCAGCC (((..(((....)))))), the folding enthalpy in series [1] was -8.71 kcal/mol. Also, in series [2], the Tm amounted to 36.9 °C.

GGCCCTGGAAACGGGGTC (.(((.(....).))).): the folding enthalpy in series [1] is -30.9 kcal/mol. In series [2], the Tm came out at 49 °C.

For the sequence GGCCGACGAAAGTCGCC (((.(((....)))))), the folding enthalpy in series [1] is -14.4 kcal/mol. Besides, the Tm in series [2] came out at 60.2 °C.

Take GGCCGAGGAAACTCGGTC (.(((((....))))).): the folding enthalpy in series [1] is -31.4 kcal/mol. For the same sequence, the Tm in series [2] is 64.4 °C.

Regarding GGCCGCGAAAGCGACGCC ((((((....)))..))), the folding enthalpy in series [1] was -16.9 kcal/mol. In series [2], the Tm stood at 66.4 °C.

For the sequence GGCCGCGAAAGCGTAGCC ((((((....)))..))), the folding enthalpy in series [1] is -22.5 kcal/mol. Besides, in series [2], the Tm is 61 °C.

GGCCGGCCGAAAGGCGCC (((..(((....)))))): the folding enthalpy in series [1] was -15.1 kcal/mol. For the same sequence, in series [2], the Tm came out at 57.3 °C.

For GGCCGGGCGAAAGCCGCC (((..(((....)))))), the folding enthalpy in series [1] is -18.1 kcal/mol. In series [2], the Tm was 57.7 °C.

On to GGCCGGGGAAACCTGGCC ((((.((....)).)))), for which the folding enthalpy in series [1] is -38.4 kcal/mol. Besides, the Tm in series [2] is 68 °C.

Consider GGCCGGGGAAACTCGGCC (((((.(....).))))), for which the folding enthalpy in series [1] is -40 kcal/mol. Besides, the Tm in series [2] was 68.4 °C.

With GGCCGGTCGAAAGACGCC (((..(((....)))))), the folding enthalpy in series [1] is -21.9 kcal/mol. The Tm in series [2] was found to be 48.4 °C.

On to GGCCGTCGAAAGACAGCC (((.(((....))).))), for which the folding enthalpy in series [1] was -35.1 kcal/mol. Further, in series [2], the Tm was 58.4 °C.

GGCCGTGGAAACACAGCC (((.(((....))).))): the folding enthalpy in series [1] is -36.8 kcal/mol. Besides, the Tm in series [2] worked out at 50.1 °C.

GGCCTAGGAAACTAGGTC (.(((((....))))).): the folding enthalpy in series [1] is -33.7 kcal/mol. The Tm in series [2] turned out to be 51.6 °C.

With GGCCTCGAAAGAGATGCC ((((((....)))..))), the folding enthalpy in series [1] was -24.1 kcal/mol. In addition, the Tm in series [2] worked out at 46.8 °C.

For GGCCTCGAAAGAGCCGCC ((((((....)))..))), the folding enthalpy in series [1] is -20.3 kcal/mol. Also, the Tm in series [2] came to 57.2 °C.

Take GGCCTCGAAAGAGGGGCC ((((((....)))..))): the folding enthalpy in series [1] is -23 kcal/mol. For the same sequence, the Tm in series [2] is 54.9 °C.

For the sequence GGCCTCGCGAAAGCGGCC (((..(((....)))))), the folding enthalpy in series [1] is -17.5 kcal/mol. Further, the Tm in series [2] amounted to 59.4 °C.

GGCCTCGGAAACAAGGCC (((((.(....).))))): the folding enthalpy in series [1] is -34.5 kcal/mol. Moreover, the Tm in series [2] worked out at 51.9 °C.

With GGCCTCGGAAACGAGGTC (.(((((....))))).), the folding enthalpy in series [1] is -28.2 kcal/mol. Moreover, in series [2], the Tm was found to be 64.7 °C.

For the sequence GGCCTGACGAAAGTCGCC (((..(((....)))))), the folding enthalpy in series [1] was -16.3 kcal/mol. For the same sequence, in series [2], the Tm was determined as 44 °C.

As to GGCCTGGCGAAAGCCGCC (((..(((....)))))), the folding enthalpy in series [1] is -15.5 kcal/mol. For the same sequence, in series [2], the Tm was found to be 48.7 °C.

In the case of GGCCTGGGAAACCAGGTC (.(((((....))))).), the folding enthalpy in series [1] is -33 kcal/mol. In series [2], the Tm came to 58.5 °C.

Consider GGCCTTGGAAACAAAGCC (((.(((....))).))), for which, in series [1], the folding enthalpy was -25.8 kcal/mol. Further, the Tm in series [2] turned out to be 38.9 °C.

As to GGCCTTGGAAACGAGGTC (.(((.(....).))).), the folding enthalpy in series [1] was -31.3 kcal/mol. The Tm in series [2] is 43.2 °C.

Take GGCGAACGAAAGTTGCC (((.(((....)))))): in series [1], the folding enthalpy is -36.5 kcal/mol. The Tm in series [2] was 56.9 °C.

Consider GGCGACCCGAAAGGGGCC (((..(((....)))))), for which the folding enthalpy in series [1] was -13.1 kcal/mol. Besides, the Tm in series [2] amounted to 54.6 °C.

In the case of GGCGACGAAAGTCATGCC ((((((....)))..))), the folding enthalpy in series [1] is -27.2 kcal/mol. Further, in series [2], the Tm is 52.5 °C.

Turning to GGCGACGAAAGTCGAGCC ((((((....)))..))), the folding enthalpy in series [1] was -15.9 kcal/mol. Further, the Tm in series [2] came out at 55.8 °C.

As to GGCGACGAAAGTCGCGCC ((((((....)))..))), the folding enthalpy in series [1] was -6.6 kcal/mol. The Tm in series [2] stood at 65.8 °C.
